Key:
[1] = test system: Human immunodeficiency virus 1; assay: (§1) Antiviral activity against Human immunodeficiency virus type-1; type: functional, organism-based
Outline: (§2)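 Cell-protection read-out: HSV-1 Kos strain on MRC-5 cells, HSV-2 G strain on MRC-5 cells, HIV-1 IIIb strain on MT-4 cells. Cells infected at MOI 0.02, then immediately plated with serial compound dilutions. After 4 days of incubation at 36 °C, viable cells were counted by MTT. […].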

Human alphaherpesvirus 1 = assay: Antiviral activity against Herpes simplex virus type-1 (HSV-1).; type: functional, organism-based; outline: as §2
Human alphaherpesvirus 2 = assay: Antiviral activity against Herpes simplex virus type-2 (HSV-2).; type: functional, organism-based; outline: as §2
KB = assay: Cytotoxicity against KB cells.; type: functional, cell-based; settings: Homo sapiens
L1210 = assay: Cytotoxicity against L1210 cells.; type: functional, cell-based; settings: Mus musculus
[2] = test system: Human immunodeficiency virus 1; assay: as §1

SMILES	EC50 [1]	IC50 [1]	EC50 (Human alphaherpesvirus 1)	IC50 (Human alphaherpesvirus 1)	EC50 (Human alphaherpesvirus 2)	IC50 (Human alphaherpesvirus 2)	IC50 (KB)	IC50 (L1210)	EC50 [2]
CC[C@]1(CO)O[C@@H](n2ccc(N)nc2=O)C[C@@H]1O	0.013 µM	0.77 µM	> 350 µM	> 350 µM	> 350 µM	> 350 µM	> 350 µM	55 µM	
C#C[C@]1(CO)O[C@@H](n2ccc(N)nc2=O)[C@H](O)[C@@H]1O							> 350 µM	> 350 µM	
Cc1cn([C@H]2C[C@H](N=[N+]=[N-])[C@@H](CO)O2)c(=O)[nH]c1=O [ZIDOVUDINE]		3.2 µM							0.0041 µM
Nc1nc2c(ncn2COCCO)c(=O)[nH]1 [ACYCLOVIR]			0.36 µM	> 350 µM	1.1 µM	> 350 µM			
N#C[C@]1(CO)O[C@@H](n2ccc(=O)[nH]c2=O)[C@H](O)[C@@H]1O							> 350 µM	> 350 µM	
C#C[C@]1(CO)O[C@@H](n2ccc(N)nc2=O)C[C@@H]1O	0.0022 µM	0.16 µM	200 µM	> 350 µM	> 350 µM	> 350 µM			
C#C[C@]1(CO)O[C@@H](n2ccc(=O)[nH]c2=O)[C@H](O)[C@@H]1O							> 350 µM	> 350 µM	
C[C@]1(CO)O[C@@H](n2ccc(N)nc2=O)C[C@@H]1O	0.062 µM	0.062 µM	3.1 µM	260 µM	0.58 µM	260 µM	> 350 µM	0.16 µM	
N#C[C@]1(CO)O[C@@H](n2ccc(N)nc2=O)C[C@@H]1O	0.0012 µM	0.17 µM	3.6 µM	> 350 µM	21 µM	> 350 µM	> 350 µM	0.33 µM	
N#C[C@]1(CO)O[C@@H](n2ccc(N)nc2=O)[C@H](O)[C@@H]1O							> 350 µM	> 350 µM	
Nc1ccn([C@H]2C[C@H](O)[C@@](/C=C/Cl)(CO)O2)c(=O)n1	2.1 µM	4.6 µM	> 350 µM	> 350 µM	> 350 µM	> 350 µM	> 350 µM	200 µM	
C=C[C@]1(CO)O[C@@H](n2ccc(N)nc2=O)C[C@@H]1O	0.0086 µM	0.18 µM	> 350 µM	> 350 µM	> 350 µM	> 350 µM	> 350 µM	21 µM	
